Experiments:
[1] = system: Escherichia coli; experiment: Bactericidal activity against Escherichia coli ATCC 25922; type: functional; conditions: read-out: MBC99.9
Outline: (§1)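 Wells from the 24 h, 37 °C MHB microdilution plates (bacteria at a final (0.5−1) × 10^5 CFU/mL; peptide diluted in 0.2% BSA) were plated on agar and incubated overnight. MBC is the lowest concentration killing >99.9% of cells. Each test was reproduced at least 3 times.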

[2] = system: Candida albicans; experiment: Antifungal activity against Candida albicans SP3876 after 48 hrs by broth microdilution method; type: functional; conditions: SP3876, 48 h
Outline: (§2)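 Modified CLSI M27-A2 broth microdilution. Yeast at (0.5−1) × 10^3 CFU/mL in MOPS-buffered RPMI 1640 was mixed 1:1 with peptide serially diluted in 0.2% BSA and incubated 48 h at 28 °C. Absorbance was read at 492 nm; MIC is the lowest concentration inhibiting 95% of growth. Triplicate, three biological replicates.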

[3] = system: Candida albicans; experiment: Antifungal activity against Candida albicans cgmcc 2.2086 after 48 hrs by broth microdilution method; type: functional; conditions: cgmcc 2.2086, 48 h; outline: as §2
[4] = system: Salmonella typhimurium; experiment: Antibacterial activity against Salmonella typhimurium ATCC 14028 after 24 hrs; type: functional, Salmonella enterica subsp. enterica serovar Typhimurium; conditions: Salmonella enterica, ATCC 14028, 24 h
Outline: (§3)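 Broth microdilution. Mid-log bacteria in MHB at a final (0.5−1) × 10^5 CFU/mL were mixed with equal volumes of peptide serially diluted in 0.2% BSA. Plates were incubated 24 h at 37 °C and read at A492. MIC is the lowest concentration inhibiting 95% of growth. Each test was repeated at least 3 times.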

[5] = system: Candida albicans; experiment: Antifungal activity against Candida albicans SP3903 after 48 hrs by broth microdilution method; type: functional; conditions: SP3903, 48 h; outline: as §2
[6] = system: Candida albicans; experiment: Antifungal activity against Candida albicans cgmcc 2.2086 in presence of FeCl3 by broth dilution method; type: functional
[7] = system: Candida albicans; experiment: Fungicidal activity against Candida albicans cgmcc 2.2086 after 96 hrs; type: functional; conditions: cgmcc 2.2086, 96 h, read-out: MFC99.9
Outline: (§4)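 After the 48 h, 28 °C broth microdilution in MOPS-buffered RPMI 1640 (inoculum (0.5−1) × 10^3 CFU/mL), 50 μL from each well was plated on YM agar for a further 48 h at 28 °C. MFC is the lowest concentration killing at least 99.9% of cells. Triplicate, three biological replicates.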

[8] = system: Candida albicans; experiment: Antifungal activity against Candida albicans cgmcc 2.2086 in presence of KCl by broth dilution method; type: functional
[9] = system: Staphylococcus aureus; experiment: Antibacterial activity against Staphylococcus aureus ATCC 25923 after 24 hrs; type: functional; conditions: ATCC 25923, 24 h
Outline: (§5)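 Modified NCCLS broth microdilution. Mid-log bacteria at (0.5−1) × 10^5 CFU/mL in MHB were mixed 1:1 with peptide serially diluted in 0.2% BSA and incubated 24 h at 37 °C. Absorbance was read at 492 nm; MIC is the lowest concentration inhibiting 95% of growth. At least 3 repeats.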

[10] = Antibacterial activity against Salmonella pullorum ATCC 7913 after 24 hrs; type: functional, Salmonella enterica subsp. enterica serovar Pullorum; conditions: Salmonella enterica, ATCC 7913, 24 h; outline: as §3
[11] = system: Pichia kudriavzevii; experiment: Fungicidal activity against Candida krusei cgmcc 2.1857 after 96 hrs; type: functional; conditions: cgmcc 2.1857, 96 h, read-out: MFC99.9
Outline: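 Wells from the 48 h, 28 °C RPMI 1640/MOPS microdilution plates were plated on YM agar and incubated a further 48 h at 28 °C. MFC is the lowest concentration killing at least 99.9% of cells. Run in triplicate with three biological replicates.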

[12] = Cytotoxicity against mouse RAW264.7 cells assessed as cell viability at 2 to 64 uM after 24 hrs by MTT assay relative to control; type: cell-based; conditions: read-out: Activity
Outline: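 MTT viability assay. RAW264.7 or HEK293T cells at (1.0−2.0) × 10^5 per well were exposed to a peptide concentration series for 24 h at 37 °C in 5% CO2. MTT was then added at 0.5 mg/mL final for 4 h; formazan was dissolved in DMSO and read at 570 nm. Results average three independent trials.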

[13] = system: Candida albicans; experiment: Antifungal activity against fluconazole-resistant Candida albicans 56214 after 48 hrs by broth microdilution method; type: functional; conditions: Candida albicans, 56214, 48 h; outline: as §2
[14] = system: Candida albicans; experiment: Antifungal activity against Candida albicans SP3902 after 48 hrs by broth microdilution method; type: functional; conditions: SP3902, 48 h; outline: as §2
[15] = system: Erythrocyte; experiment: Hemolytic activity in human RBC after 1 hr; type: ADME, cell-based
Outline: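 Fresh human erythrocytes, diluted 10-fold in PBS pH 7.4, were mixed with equal volumes of peptide and held 1 h at 37 °C. After centrifugation at 1000g, supernatant hemoglobin was read at 576 nm. PBS set 0% and 0.1% Triton X-100 set 100% lysis. MHC is the concentration causing 10% hemolysis. At least three experiments were run, each in technical triplicate.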

[16] = system: Candida albicans; experiment: Antifungal activity against Candida albicans SP3931 after 48 hrs by broth microdilution method; type: functional; conditions: SP3931, 48 h; outline: as §2
[17] = system: Escherichia coli; experiment: Antibacterial activity against Escherichia coli ATCC 25922 after 18 hrs in presence of MgCl2 by broth dilution method; type: functional; conditions: ATCC 25922, 18 h
[18] = system: Escherichia coli; experiment: Antibacterial activity against Escherichia coli ATCC 25922 after 18 hrs in presence of NH4Cl by broth dilution method; type: functional; conditions: ATCC 25922, 18 h
[19] = system: Staphylococcus aureus; experiment: Antibacterial activity against methicillin-resistant Staphylococcus aureus ATCC 4330 after 24 hrs; type: functional; conditions: ATCC 4330, 24 h; outline: as §5
[20] = system: Staphylococcus aureus; experiment: Bactericidal activity against methicillin-resistant Staphylococcus aureus ATCC 4330; type: functional; conditions: read-out: MBC99.9
Outline: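 Bacteria at (0.5−1) × 10^5 CFU/mL in MHB were exposed to serially diluted peptide (0.2% BSA) for 24 h at 37 °C, then 50 μL aliquots were plated on agar overnight. MBC is the lowest concentration killing >99.9% of cells. At least 3 repeats.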

[21] = system: Escherichia coli; experiment: Antibacterial activity against Escherichia coli ATCC 25922 after 18 hrs in presence of NaCl by broth dilution method; type: functional; conditions: ATCC 25922, 18 h
[22] = system: Staphylococcus epidermidis; experiment: Antibacterial activity against Staphylococcus epidermidis ATCC 12228 after 24 hrs; type: functional; conditions: ATCC 12228, 24 h; outline: as §3
[23] = system: Candida albicans; experiment: Antifungal activity against fluconazole-resistant Candida albicans 17546 after 48 hrs by broth microdilution method; type: functional; conditions: Candida albicans, 17546, 48 h; outline: as §2
[24] = system: Escherichia coli; experiment: Bactericidal activity against Escherichia coli 1005; type: functional; conditions: read-out: MBC99.9; outline: as §1
[25] = system: Candida albicans; experiment: Antifungal activity against Candida albicans cgmcc 2.2086 in presence of MgCl2 by broth dilution method; type: functional
[26] = system: Candida albicans; experiment: Antifungal activity against Candida albicans 58288 after 48 hrs by broth microdilution method; type: functional; conditions: Candida albicans, 58288, 48 h; outline: as §2
[27] = system: Staphylococcus aureus; experiment: Bactericidal activity against Staphylococcus aureus ATCC 25923; type: functional; conditions: read-out: MBC99.9; outline: as §1
[28] = system: Staphylococcus epidermidis; experiment: Bactericidal activity against Staphylococcus epidermidis ATCC 12228; type: functional; conditions: read-out: MBC99.9; outline: as §1
[29] = system: Candida albicans; experiment: Fungicidal activity against Candida albicans 58288 after 96 hrs; type: functional; conditions: Candida albicans, 58288, 96 h; read-out: MFC99.9; outline: as §4

Substance	MBC [1] [µM]	MIC95 [2] [µM]	MIC95 [3] [µM]	MIC95 [4] [µM]	MIC95 [5] [µM]	MIC [6] [µM]	MFC [7] [µM]	MIC [8] [µM]	MIC95 [9] [µM]	MIC95 [10] [µM]	MFC [11] [µM]	viability at 24 h, up to 64 µM [12] [%]	MIC95 [13] [µM]	MIC95 [14] [µM]	HC10 [15] [µM]	MIC95 [16] [µM]	MIC [17] [µM]	MIC [18] [µM]	MIC95 [19] [µM]	MBC [20] [µM]	other results
H-FFRRFRRFF-NH2	8	16	16	4	16	32	32	16	4	32	4	70 to 80	16	32	> 128	16	8	8	4	4	MIC [21]: 8 µM; MIC95 [22]: 4 µM; MIC95 [23]: 4 µM; MBC [24]: 16 µM; MIC [25]: 16 µM; MIC95 [26]: 16 µM; MBC [27]: 8 µM; MBC [28]: 8 µM; MFC [29]: 32 µM
H-IIRRIRRII-NH2	32	> 64	64	64	> 64	64	64	64	> 64	32	16	70 to 80	64	> 64	> 128	> 64	32	32	64	> 64	MIC [21]: 32 µM; MIC95 [22]: 64 µM; MIC95 [23]: > 64 µM; MBC [24]: 32 µM; MIC [25]: 64 µM; MIC95 [26]: > 64 µM; MBC [27]: > 64 µM; MBC [28]: > 64 µM; MFC [29]: 64 µM
H-LLRRLRRLL-NH2	32	32	32	16	16	64	64	64	16	32	8	70 to 80	32	> 64	> 128	32	16	16	8	16	MIC [21]: 16 µM; MIC95 [22]: 16 µM; MIC95 [23]: 64 µM; MBC [24]: 16 µM; MIC [25]: 64 µM; MIC95 [26]: 64 µM; MBC [27]: 32 µM; MBC [28]: 16 µM; MFC [29]: 32 µM
H-RFFRRFRRFFR-NH2	8	8	8	4	4	8	16	16	4	4	4	70 to 80	8	8	> 128	8	2	4	4	8	MIC [21]: 8 µM; MIC95 [22]: 4 µM; MIC95 [23]: 4 µM; MBC [24]: 8 µM; MIC [25]: 8 µM; MIC95 [26]: 4 µM; MBC [27]: 8 µM; MBC [28]: 4 µM; MFC [29]: 16 µM
